Rows were chosen to be rich in hits. Some 2.9% of all compounds tested hit in one or more screens of this group.
VIM-2 inhibitor – inhibitors of Pseudomonas aeruginosa VIM-2 metallo-beta-lactamase | inhibition, % at 5.6 µM | 290,000 compounds, 0.89% hits | purified VIM-2, nitrocefin hydrolysis, epi-absorbance fluorescence | AID 1527;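 active = inhibition above the mean of all tested compounds plus 3 SD, cutoff set per screening run, cut at about 7.5% in these data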;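 note: red hydrolysis product quenches plate fluorescence so inhibitors raise well fluorescence; 0% = enzyme with DMSO and 100% = DMSO without enzyme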
DNA FID counter – displaces DNA intercalator in HCV helicase counter-screen; inhibition, % at 7.9 µM; AID 1845; 290,000 compounds, 0.17% hits; DNA fluorescent intercalator displacement, fluorescence; in the data active = inhibition above about 37%;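 note: 0% = vehicle and 100% = reference compound; higher means more ethidium bromide displaced from hairpin DNA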
SUMO Mot1 rescue – SUMOylation pathway inhibition by Mot1-301 growth rescue | S. cerevisiae Mot1-301 growth rescue, ATP luminescence, 38.5C; percent above DMSO median, 100 means doubled | growth rescue, % at 18.8 µM | 320,000 compounds, 1% hits;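 active = every valid replicate shows activation above 250% relative to neutral control wells; inactive = the rest, any valid replicate at or below 250%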;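 note: OY570 slx delta 5 strain wells were the positive control but not used for scaling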
IMP-1 inhibitor – inhibitors of Pseudomonas aeruginosa IMP-1 metallo-beta-lactamase | AID 1556 | 290,000 compounds, 0.45% hits | purified IMP-1, nitrocefin hydrolysis, epi-absorbance fluorescence | inhibition, % at 5.6 µM;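 active = inhibition above the mean plus 3 SD of all compounds in the same screening run, cut at about 4.5% in these data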;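 note: 0% = IMP-1 with DMSO and 100% = DMSO wells lacking enzyme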
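System: Purified IMP-1 | Read-out basis: Percent enzyme inhibition | Controls: IMP-1 with DMSO as 0%, enzyme-free DMSO as 100% | Replicates: One well per compound | Doses: 5.6 µM nominal single concentration | Detection: Epi-absorbance fluorescence, 480 nm excitation, 530 nm emission | Incubation: 25 °C, 15 min preincubation, 25 min reaction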
NALP1 inh – NALP1 inhibition. inhibition, % at 10 µM. S. cerevisiae NALP1/ASC/caspase-1 growth, X-gal OD620, 72 h. 280,000 compounds, 0.61% hits. AID 2071; in the data active = inhibition mostly above about 24%, no sharp cut-off; inactive = mostly below about 32%
UBC9 SUMO inh – SUMOylation inhibition; 290,000 compounds, 0.36% hits; inhibition, % at 35 µM; HTRF SUMOylation assay, SAE1/SAE2 + UBC9, in vitro; AID 2006; in the data active = inhibition above about 50%, passing the limit was not always enough
Target sequence (P63279 whole entry, looked up): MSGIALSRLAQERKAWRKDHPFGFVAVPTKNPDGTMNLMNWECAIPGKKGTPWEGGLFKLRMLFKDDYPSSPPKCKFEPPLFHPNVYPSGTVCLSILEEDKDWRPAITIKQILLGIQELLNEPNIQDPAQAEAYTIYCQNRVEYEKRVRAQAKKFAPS
Active calls of the source: *; i = inactive; · = no result shown.

SMILES	VIM-2 inhibitor	DNA FID counter	SUMO Mot1 rescue	IMP-1 inhibitor	NALP1 inh	UBC9 SUMO inh
Cc1snc(SCC(=O)c2ccc([N+](=O)[O-])cc2)c1C#N	9.5*	3	·	-4	0	16
CCOC(=O)c1c(C)n(C)c2ccc(OCC(O)CNCCc3ccccc3)cc12 (stereo not drawn)	9.7*	28	-2	2	5	-14
CNC(=O)Nc1cccc2cccnc12	-2	2	7	-2	44*	16
Cc1nc(NC2=NCN(CCCN3CCOCC3)CN2)nc2c(C)cccc12	8.7*	14	·	-1	3	-20
CCOC(=O)c1sc(NC(=O)c2ccoc2C)c(C(N)=O)c1C	8.0*	-37	17	0	11	1
COc1ccc(C2/C(=C(\O)c3ccc4c(c3)OCCO4)C(=O)C(=O)N2CCCN(C)C)cc1 (stereo not drawn)	1	-3	-11	-1	21	17
Fc1ccc2cc(-c3ccccc3)ncc2c1	·	·	122	·	·	·
COc1ccc(N=C2NC(=O)/C(=C\c3ccco3)S2)cc1	-3	-15	-24	-3	12	62*
COc1cccc2c1nc(C)c1cc(C)oc12	-3	2	·	-4	20	22
Cc1ccccc1-n1c(-c2csc(C)c2C)n[nH]c1=S	11*	-27	-10	-4	19	8
CC(=O)Nc1ccc(NC(=O)CCN2C(=O)c3ccccc3C2=O)cc1	1	-7	4	1	44*	7
COc1ccc(Nc2cc(C)nc3ncnn23)cc1Cl	9.4*	-10	-3	-5	3	2
C=CCn1c(-c2cccs2)nc2nc3ccccc3nc21	5	-13	-16	-2	6	28
O=C1C(NS(=O)(=O)c2ccc(Cl)cc2)=C(N2CCCCC2)C(=O)c2ccccc21	9.3*	5	-12	0	36	46
Cc1ccc(Oc2cc(C)nc(-c3ccccc3O)n2)cc1	1	-4	16	-2	20	6
CC(=O)NC(Cc1ccc(F)c(F)c1)C(=O)NC1CCN(C(=O)c2ccc(Cl)cc2)CC1 (stereo not drawn)	0	-27	2	0	32*	-1
Cc1cc(/C=N/n2c(COc3ccccc3)nc3ccccc3c2=O)c(O)c([N+](=O)[O-])c1	-3	-1	26	-3	16	93*
O=C(CSc1nnc(NC(=O)c2cccc(F)c2)s1)NC1CCCC1	11*	-11	-26	-2	14	-1
Cc1nnc(NC(=O)Cn2nc(C)c3ccccc3c2=O)s1	0	-1	130	-4	-21	6
CC(C)(C)N1CCC1C(N)=O (stereo not drawn)	0	-10	-2	0	-2	18
Cc1ccc2cc(CN(CCCN(C)C)C(=O)NCc3ccccc3)c(=O)[nH]c2c1C	7.8*	19	12	-1	25	14
COc1ccc(CN(C)C(=O)COc2cccc(-n3cnnn3)c2)cc1OC	·	·	-9	·	·	·
COc1cccc(CCc2nnc(CCC(=O)N3CCN(Cc4ccccn4)CC3)o2)c1	-4	-14	-17	-2	-7	-10
Cc1cc(Nc2ccc(Cl)cc2)nc(NCc2ccccc2)n1	-2	18	-10	-2	76*	-42
CN(C)c1ccc(N=C/C=C2/N(C)c3ccccc3C2(C)C)cc1	-4	-3	·	-5	54*	-4
SMILES	VIM-2 inhibitor	DNA FID counter	SUMO Mot1 rescue	IMP-1 inhibitor	NALP1 inh	UBC9 SUMO inh
N#C/C(=N\Nc1cccc([N+](=O)[O-])c1)C(=O)c1ccc(Br)cc1	0	-9	-16	0	-2	44
O=C(Oc1cc(-c2ccccc2)no1)c1cccc(C(F)(F)F)c1	-2	0	-11	-1	43*	5
O=S1(=O)C=C(SCc2cccc(Cl)c2)Nc2ccccc21	-3	-2	-6	-3	-6	15
Cc1cc(C)cc(NC(=S)NCCN(C2CCCCC2)C2CCCC2)c1	-4	31	430*	-4	0	1
CN(C)CCCN(C(=O)c1ccc(C(=O)c2ccccc2)cc1)c1nc2ccc(F)cc2s1	2	32	9	1	30	-4
CCN(CC)C(=O)CSc1nc2ccc(NC(=O)CSc3nnc(N)s3)cc2s1	-3	-23	-10	-2	0	29
CCn1c2c(c3cc(Cl)ccc31)CCCC2=O	2	0	3	-1	22	26
COc1ccc(C=Nc2ccc3[nH]ncc3c2)c(O)c1	-1	6	51	-2	3	56
CC1CCC(C(C)C)C(OC(=O)Cn2c(-c3ccc(Br)cc3)[n+](C)c3ccccc32)C1 (stereo not drawn)	-1	26	-24	-3	-15	11
CC(Oc1cc2oc(=O)c3c(c2cc1Cl)CCC3)C(=O)NCc1ccccn1 (stereo not drawn)	12*	-41	-12	-3	3	8
CCc1ccc(N(C(=O)CCC(=O)Nc2cc(C)on2)C(C(=O)NC(C)(C)C)c2ccc(OC)cc2)cc1 (stereo not drawn)	-4	-44	-22	-1	16	-10
CCOC(=O)c1c(S(=O)(=O)NCC(=O)N2CCN(c3ccc(OC)cc3)CC2)c(C)n(C)c1C	1	-32	-8	0	10	·
COc1ccc(-c2cc(C)no2)cc1S(=O)(=O)N1CCOc2ccc(C)cc21	-1	-18	-2	-1	18	12
O=C(/C=C/c1cccc([N+](=O)[O-])c1)Nc1ccccn1	0	-3	·	0	23*	-9
COc1ccc(CNC(=O)CN(C(=O)c2snc(C(N)=O)c2N)c2ccccc2F)cc1	-3	-35	6	-5	2	3
Cc1ccc2nc(-c3ccccc3)c(CC(=O)O)c(C(=O)O)c2c1	-2	-7	164	-4	-6	9
CCCN(CCC)C(=O)Cn1c(=O)n(CCCCC(=O)NCc2ccco2)c(=O)c2ccccc21	-3	-8	294*	-3	50	-11
CC(Oc1ccc2c(c1)oc(=O)c1ccccc12)C(=O)NCCCN1CCOCC1 (stereo not drawn)	12*	12	396	-3	16	·
C=CCc1ccc(OCCCCCN2CCOCC2)c(OC)c1	-2	10	276*	-4	4	6
O=C(Nc1ccccc1)Nn1cnnc1	-1	-3	290	-3	7	20
CCOC(=O)c1oc2ccc(Br)cc2c1NC(=O)CN1CCN(C)CC1	9.8*	17	20	4	23	22
Cc1ccc(-c2nc3cc(C)ccc3o2)cc1	-4	-1	-14	-3	7	8
COc1ccccc1[C@@]1(C)ON(c2ccccc2C(F)(F)F)C1=O	·	·	326*	·	·	·

Screens as filed in PubChem BioAssay.
